Where two headings read alike, the source gives them in different places.
Experiments:
[1] = format: in vivo, human; conditions: for CL renal / AUC(0-inf) / Cmax / Tmax / AUC(0-t) / CL/F / Vd/F / half-life / k el: human, 20 mg; for CL renal: plasma and urine, CLR; for AUC(0-inf) / Cmax / Tmax / AUC(0-t) / CL/F / Vd/F / half-life / k el: plasma; for AUC(0-t): AUClast, fasted, n = 6; for CL/F: CLP/F; for Vd/F: Vz/F; for half-life: t½β; for k el: λz
Outline: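 Single oral 20 mg tablet given fasted (8–10 h) to groups of six subjects stratified by iothalamate GFR (>80, 50–80, 30–50, ≤30 mL/min/1.73 m2). Heparinised blood was drawn pre-dose and 0.25–72 h post-dose; plasma was spun at 1,500×g, 4–8 °C, then frozen. AUClast used the trapezoidal rule, AUC∞ = AUClast + Clast/ke, and CLP/F = dose/AUC∞. Ratios to the healthy group came from ln-transformed ANOVA least-squares means with 90 % CI.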

[2] = Urine concentrations / urinary excretion of bilastine after a single oral dose; format: in vivo, human; conditions: for Urine concentrations of bilastine: mean ± SD
Outline: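 Subjects were grouped by iothalamate GFR (n = 6 each) and received one fasted oral 20 mg tablet. Urine was pooled over 0–12, 12–24, 24–48 and 48–72 h post-dose and kept refrigerated during each interval. Total volume was measured per interval, and aliquots were stored at −20 °C. Ae is the total unchanged drug over the whole collection, and CLR = Ae/AUC over a defined period.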

Safety evaluations = format: in vivo, human
Outline: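 Four groups (n = 6) were assigned by iothalamate GFR: >80, 50–80, 30–50 and ≤30 mL/min/1.73 m2. Each subject took one oral 20 mg tablet with 200 mL water after an 8–10 h fast. ECG (12-lead) was recorded pre-dose, 1 and 24 h, with QTcF and QTcB. Vital signs were taken daily. Hematology, biochemistry and urinalysis were done at screening, pre-dose and 72 h. AEs were coded by MedDRA 11.0, and results summarised descriptively.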

histamine H1 receptor = conditions: animal tissues with a high density of H1 receptors; cited from earlier work
[3] = tested on: 30 other receptors (including muscarinic receptors); conditions: at a high concentration; cited from earlier work
[4] = tested on: histamine receptor subtypes H2, H3, and H4; conditions: at a high concentration; cited from earlier work
[5] = tested on: human breast cancer resistance protein (BCRP); conditions: cited from earlier work
[6] = tested on: organic anion transporter 1 (OAT1); conditions: cited from earlier work
[7] = tested on: organic anion transporter 3 (OAT3); conditions: cited from earlier work
[8] = tested on: organic cation transporter 2 (OCT2); conditions: cited from earlier work
[9] = single 80 mg oral dose; 95 % CI 3,174.7–6278.4; cited from earlier work
[10] = compared among the renal impairment groups; cited from earlier work
[11] = doses up to 40 mg; cited from earlier work
[12] = cited from earlier work
[13] = group 2: mild vs group 1: healthy
[14] = group 3: moderate vs group 1: healthy
[15] = group 4: severe vs group 1: healthy
[16] = po, Group 1: healthy, single oral 20 mg, mean ± SD
[17] = po, Group 2: mild, single oral 20 mg, mean ± SD
[18] = po, Group 3: moderate, single oral 20 mg, mean ± SD
[19] = po, Group 4: severe, single oral 20 mg, mean ± SD
[20] = oral, geometric LS mean, Test group 2: mild, ANOVA
[21] = oral, geometric LS mean, Test group 4: severe, ANOVA

With `CCOCCn1c(C2CCN(CCc3ccc(C(C)(C)C(=O)O)cc3)CC2)nc2ccccc21` [bilastine, 2-[4-(2-(4-(1-(2-ethoxyethyl)-1H-benzimidazol-2-yl)piperidin-1-yl)ethyl)phenyl]-2-methylpropionic acid] as the compound, how does the Clast ([1]; Group 1: healthy, single oral 20 mg, mean ± SD) read?
The Clast was 0.3 ± 0.1 ng/mL.

And the Clast ([1]; Group 2: mild, single oral 20 mg, mean ± SD)?
Its Clast is 0.8 ± 0.3 ng/mL.

And the Clast ([1]; Group 3: moderate, single oral 20 mg, mean ± SD)?
The Clast was 0.4 ± 0.1 ng/mL.

What about the Clast ([1]; Group 4: severe, single oral 20 mg, mean ± SD) of the same compound?
Its Clast is 1.5 ± 1.1 ng/mL.

What about the “amount in the plasma after 24 h relative to Cmax” value ([1]; all the groups, single oral 20 mg) of the same compound?
Its value is “less than 5 % of the Cmax”.

What about the “AUClast, geometric mean ratio” value [1, 13] of the same compound?
The value was 1.34.

And the “AUC∞, geometric mean ratio” value [1, 13]?
The value was 1.36.

What about the “Cmax, geometric mean ratio” value [1, 13] of the same compound?
The value was 1.24.

What about the “tmax, difference of median values” [1, 13] of the same compound?
Its value is 0.00.

And the “AUClast, geometric mean ratio” value [1, 14]?
Its value is 1.94.

And the “AUC∞, geometric mean ratio” value [1, 14]?
Its value is 1.94.

What about the “Cmax, geometric mean ratio” value [1, 14] of the same compound?
Its value is 2.00.

And the “tmax, difference of median values” [1, 14]?
Its value is 0.75.

What about the “AUClast, geometric mean ratio” value [1, 15] of the same compound?
Its value is 2.11.

And the “AUC∞, geometric mean ratio” value [1, 15]?
The value was 2.15.

What about the “Cmax, geometric mean ratio” value [1, 15] of the same compound?
Its value is 1.59.

And the “tmax, difference of median values” [1, 15]?
The value was 0.00.

What about the CL renal [1, 16] of the same compound?
The CL renal was 145 mL/min.

And the CL renal [1, 17]?
The CL renal was 116 mL/min.

And the CL renal [1, 18]?
The CL renal was 91.5 mL/min.

What about the CL renal [1, 19] of the same compound?
Its CL renal is 67.2 mL/min.

What about the AUC(0-inf) [1, 20] of the same compound?
Its AUC(0-inf) is 959 ng·h/mL.

And the AUC(0-inf) [1, 21]?
Its AUC(0-inf) is 1510 ng·h/mL.

And the Cmax [1, 20]?
Its Cmax is 167 ng/mL.

What about the Cmax [1, 21] of the same compound?
The Cmax was 214 ng/mL.

What about the Tmax ([1]; oral, median, Reference (group 1: healthy)) of the same compound?
The Tmax was 1.5 h.

What about the Tmax ([1]; oral, median, Test group 2: mild) of the same compound?
The Tmax was 1.5 h.

What about the Tmax ([1]; oral, median, Test group 3: moderate) of the same compound?
The Tmax was 2.25 h.

And the Tmax ([1]; oral, median, Test group 4: severe)?
The Tmax was 1.5 h.

And the AUC(0-t) ([1]; po, Group 1: healthy (GFR >80), single oral 20 mg, mean ± SD)?
Its AUC(0-t) is 733 ± 260 ng·h/mL.

And the AUC(0-t) ([1]; po, Group 2: mild renal insufficiency (GFR 50–80), single oral 20 mg, mean ± SD)?
Its AUC(0-t) is 947 ± 148 ng·h/mL.

And the AUC(0-t) ([1]; po, Group 3: moderate renal insufficiency (GFR 30–50), single oral 20 mg, mean ± SD)?
Its AUC(0-t) is 1380 ng·h/mL.

And the AUC(0-t) ([1]; po, Group 4: severe renal insufficiency (GFR ≤30), single oral 20 mg, mean ± SD)?
Its AUC(0-t) is 1650 ng·h/mL.

What about the AUC(0-inf) [1, 16] of the same compound?
Its AUC(0-inf) is 737 ± 261 ng·h/mL.

What about the AUC(0-inf) [1, 17] of the same compound?
The AUC(0-inf) was 967 ± 140 ng·h/mL.

What about the AUC(0-inf) [1, 18] of the same compound?
Its AUC(0-inf) is 1380 ng·h/mL.

What about the AUC(0-inf) [1, 19] of the same compound?
Its AUC(0-inf) is 1710 ng·h/mL.

And the CL/F [1, 16]?
Its CL/F is 495 mL/min.

And the CL/F [1, 17]?
Its CL/F is 351 mL/min.

What about the CL/F [1, 18] of the same compound?
The CL/F was 248 mL/min.

What about the CL/F [1, 19] of the same compound?
Its CL/F is 271 mL/min.

And the Cmax [1, 16]?
The Cmax was 144 ± 57.8 ng/mL.

What about the Cmax [1, 17] of the same compound?
Its Cmax is 172 ± 45 ng/mL.

What about the Cmax [1, 18] of the same compound?
Its Cmax is 271 ± 30.4 ng/mL.

And the Cmax [1, 19]?
Its Cmax is 229 ± 81.8 ng/mL.

And the Vd/F [1, 16]?
Its Vd/F is 383 ± 122 L.

And the Vd/F [1, 17]?
The Vd/F was 462 ± 244 L.

And the Vd/F [1, 18]?
The Vd/F was 223 ± 55.7 L.

And the Vd/F [1, 19]?
Its Vd/F is 351 ± 193 L.

What about the Tmax ([1]; po, Group 1: healthy, single oral 20 mg, median (range)) of the same compound?
Its Tmax is 1.5 h.

And the Tmax ([1]; po, Group 2: mild, single oral 20 mg, median (range))?
The Tmax was 1.5 h.

And the Tmax ([1]; po, Group 3: moderate, single oral 20 mg, median (range))?
Its Tmax is 2.25 h.

What about the Tmax ([1]; po, Group 4: severe, single oral 20 mg, median (range)) of the same compound?
The Tmax was 1.5 h.

And the half-life [1, 16]?
The half-life was 9.26 ± 2.79 h.

What about the half-life [1, 17] of the same compound?
The half-life was 15.1 ± 7.66 h.

What about the half-life [1, 18] of the same compound?
The half-life was 10.5 ± 2.34 h.

And the half-life [1, 19]?
The half-life was 18.4 ± 11.4 h.

What about the k el [1, 16] of the same compound?
The k el was 2.21e-05 s⁻¹.

What about the k el [1, 17] of the same compound?
The k el was 1.65e-05 s⁻¹.

And the k el [1, 18]?
The k el was 1.92e-05 s⁻¹.

And the k el [1, 19]?
The k el was 1.39e-05 s⁻¹.

What about the “Urine concentrations of bilastine” value ([2]; 0–12 h, Group 1: healthy, single oral 20 mg) of the same compound?
Its value is 4,387.5 ± 3,358.4 ng/mL.

And the “Urine concentrations of bilastine” value ([2]; 0–12 h, Group 2: mild)?
The value was 4,824.1 ± 2,073.0 ng/mL.

And the “Urine concentrations of bilastine” value ([2]; 0–12 h, Group 3: moderate)?
The value was 7,184.3 ± 3,843.4 ng/mL.

What about the “Urine concentrations of bilastine” value ([2]; 0–12 h, Group 4: severe) of the same compound?
The value was 3,469.8 ± 2,066.2 ng/mL.

And the “Urine concentrations of bilastine” value ([2]; 12–24 h, Group 1: healthy)?
Its value is 531.7 ± 342.0 ng/mL.

What about the “Urine concentrations of bilastine” value ([2]; 12–24 h, Group 2: mild) of the same compound?
Its value is 597.7 ± 159.2 ng/mL.

What about the “Urine concentrations of bilastine” value ([2]; 12–24 h, Group 3: moderate) of the same compound?
Its value is 472.9 ± 221.9 ng/mL.

And the “Urine concentrations of bilastine” value ([2]; 12–24 h, Group 4: severe)?
Its value is 813.0 ± 567.5 ng/mL.

What about the “Urine concentrations of bilastine” value ([2]; 24–48 h, Group 1: healthy) of the same compound?
The value was 103.4 ± 38.6 ng/mL.

And the “Urine concentrations of bilastine” value ([2]; 24–48 h, Group 2: mild)?
The value was 159.3 ± 43.3 ng/mL.

And the “Urine concentrations of bilastine” value ([2]; 24–48 h, Group 3: moderate)?
The value was 126.7 ± 81.1 ng/mL.

And the “Urine concentrations of bilastine” value ([2]; 24–48 h, Group 4: severe)?
Its value is 260.4 ± 212.1 ng/mL.

And the “Urine concentrations of bilastine” value ([2]; 48–72 h, Group 1: healthy)?
The value was 20.9 ± 10.0 ng/mL.

What about the “Urine concentrations of bilastine” value ([2]; 48–72 h, Group 2: mild) of the same compound?
The value was 49.3 ± 40.7 ng/mL.

And the “Urine concentrations of bilastine” value ([2]; 48–72 h, Group 3: moderate)?
Its value is 30.3 ± 7.4 ng/mL.

And the “Urine concentrations of bilastine” value ([2]; 48–72 h, Group 4: severe)?
The value was 97.8 ± 69.3 ng/mL.

And the “time by which urinary excretion was essentially complete” value ([2]; single oral 20 mg, most excreted in the first 12 h)?
Its value is “up to 72 h”.

And the tolerability (Safety evaluations; 20 mg oral dose, healthy and renally impaired subjects)?
Its tolerability is “well-tolerated”.

And the “subjects with outlier ECG results” value (Safety evaluations; all 24 subjects, single oral 20 mg)?
Its value is 20.8%.

And the “subjects with outlier ECG results” value (Safety evaluations; each of the mild, moderate, and severe impairment groups)?
Its value is 16.7%.

What about the “subjects with outlier ECG results” value (Safety evaluations; healthy group) of the same compound?
Its value is 33.3%.

And the “mean blood glucose concentration” value (Safety evaluations; mildly impaired group, end of study, reference range 60–115 mg/dL)?
The value was 120.8 mg/dL.

And the “affinity for H1 receptors relative to cetirizine” value (histamine H1 receptor)?
The value was “three times higher”.

What about the “affinity for H1 receptors relative to fexofenadine” value (histamine H1 receptor) of the same compound?
Its value is “five times higher”.

And the “affinity for 30 other receptors” value [3]?
Its value is “does not show affinity”.

And the “affinity for histamine receptor subtypes H2, H3, and H4” value [4]?
The value was “does not show affinity”.

And the “substrate of BCRP” value [5]?
Its value is “not a substrate”.

And the “substrate of OAT1” value [6]?
Its value is “not a substrate”.

And the “substrate of OAT3” value [7]?
The value was “not a substrate”.

And the “substrate of OCT2” value [8]?
Its value is “not a substrate”.

What about the “AUC∞, mean estimated exposure (safety margin)” value [9] of the same compound?
The value was 4,225.6 ng·h/mL.

What about the plasma protein binding [10] of the same compound?
Its plasma protein binding is “comparable values were found among the renal impairment groups”.

And the “sedative or psychomotor effects” value [11]?
Its value is “No sedative or psychomotor effects were detected”.

And the metabolism [12]?
Its metabolism is “not metabolized”.
